# Measured values from paper PMC10013581 (Drug Design, Development and Therapy, 2023).
# Where “and” joins values, the source holds several entries; their conditions need not be identical. Identical values can stand only once. Like-named read-outs stand apart in the source and are kept apart here.
# Experiments:
# [1] = cited from earlier work
# [2] = tested on: c-Met-dependent non-small cell lung cancer (NSCLC) and other tumor models; details: SCC244 at 10 mg/kg; cited from earlier work
# [3] = no reference given, cited from earlier work
# Safety evaluation = assay type: in vivo, human; details: single oral 300 mg
# Outline: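 Each of the three dosing periods had 8 days of post-dose follow-up. Monitoring covered physical examination, vital signs, 12-lead ECG, haematology, urinalysis, biochemistry, coagulation and adverse events. Vital signs and ECG were taken within 1 h pre-dose, at 3 h ±30 min post-dose, and daily at other visits. Adverse events were graded by NCI CTCAE v5.0. All 18 dosed subjects formed the safety set.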
# [4] = assay type: in vivo, human
# Outline: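 Three-period crossover in 18 healthy males aged 18–45 y with a 14-day washout. Dosing was fasted, or within 30 min of starting a high-fat/high-calorie or low-fat meal, with 240 mL water and no food for ≥4 h. EDTA plasma was sampled 0–168 h and assayed by LC-MS/MS (MRM, d6 internal standard). NCA gave parameters; log-transformed values were fitted by mixed-effects model for geometric mean ratios with 90% CI.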
# [5] = single oral 300 mg, fasting, n=18
# [6] = single oral 300 mg, high-fat meal, n=17
# [7] = single oral 300 mg, low-fat meal, n=18
# [8] = single oral 300 mg, n=17, bioavailability analysis set
structure (smiles),measurement,setting,value
CS(=O)(=O)CCNCc1ccc(-c2ccc3ncnc(Nc4ccc(OCc5cccc(F)c5)c(Cl)c4)c3c2)o1 [Lapatinib],Bioavailability increase with a high-fat meal,[1],161%
same,Bioavailability increase with a low-fat meal,[1],80%
Cn1cc(-c2cnc3cnn(S(=O)(=O)c4cnc5ccc(-c6cnn(C)c6)cn45)c3c2)cn1 [SCC244],Efficacy compared with capmatinib and crizotinib,[2],comparable with that of capmatinib at 15 mg/kg and crizotinib at 50 mg/kg
same,Solubility in water,[3],practically insoluble in water
same,Biopharmaceutics Classification System (BCS) class,[3]; poor aqueous solubility but sufficient permeability,Class II
same,Solubility versus pH,[3]; weak base drug,declines greatly when the pH is higher than 1.2
same,"Other tolerability assessments (laboratory parameters, vital signs, physical examination, 12-lead ECGs)",Safety evaluation; all meal conditions,No clinically significant abnormalities
same,SAEs or AEs leading to permanent discontinuation,Safety evaluation; all meal conditions,No SAEs or AEs leading to permanent discontinuation were reported
same,Incidence of AEs (subjects with any AE),"Safety evaluation; fasted, 12/18 subjects",66.7%
same,Incidence of AE blood fibrinogen decreased,"Safety evaluation; fasting, n=18",16.7% (3)
same,Incidence of AE dizziness,"Safety evaluation; fasting, n=18",16.7% (3)
same,Incidence of AE head discomfort,"Safety evaluation; fasting, n=18",5.6% (1)
same,Incidence of AE headache,"Safety evaluation; fasting, n=18",27.8% (5)
same,Incidence of AE protein urine presence,"Safety evaluation; fasting, n=18",16.7% (3)
same,Incidence of AEs (subjects with any AE),"Safety evaluation; high-fat meal, 12/17 subjects",70.6%
same,Incidence of AE blood fibrinogen decreased,"Safety evaluation; high-fat meal, n=17",23.5% (4)
same,Incidence of AE dizziness,"Safety evaluation; high-fat meal, n=17",0% (0)
same,Incidence of AE head discomfort,"Safety evaluation; high-fat meal, n=17",11.8% (2)
same,Incidence of AE headache,"Safety evaluation; high-fat meal, n=17",47.1% (8)
same,Incidence of AE protein urine presence,"Safety evaluation; high-fat meal, n=17",0% (0)
same,Subjects with a CTCAE grade 2 AE (headache); all other AEs grade 1,Safety evaluation; low-fat meal,1 subject
same,Incidence of AEs (subjects with any AE),"Safety evaluation; low-fat meal, 15/18 subjects",83.3%
same,Incidence of AE blood fibrinogen decreased,"Safety evaluation; low-fat meal, n=18",27.8% (5)
same,Incidence of AE dizziness,"Safety evaluation; low-fat meal, n=18",11.1% (2)
same,Incidence of AE head discomfort,"Safety evaluation; low-fat meal, n=18",11.1% (2)
same,Incidence of AE headache,"Safety evaluation; low-fat meal, n=18",44.4% (8)
same,Incidence of AE protein urine presence,"Safety evaluation; low-fat meal, n=18",5.6% (1)
same,Tmax,"[4]; male, human, plasma, po, 300 mg",4 h
same,AUC(0-inf),"[4]; male, human, plasma, po, 300 mg, AUC0-inf (geometric mean), single oral 300 mg, fasting, n=17, bioavailability analysis set",25300 ng·h/mL
same,AUC(0-inf),"[4]; male, human, plasma, po, 300 mg, AUC0-inf (geometric mean), single oral 300 mg, high-fat meal, n=17, bioavailability analysis set",59700 ng·h/mL
same,AUC(0-inf),"[4]; male, human, plasma, po, 300 mg, AUC0-inf (geometric mean), single oral 300 mg, low-fat meal, n=17, bioavailability analysis set",55300 ng·h/mL
same,AUC(0-inf),"[4]; male, human, plasma, po, 300 mg, AUC0-inf, mean (SD), single oral 300 mg, fasting, n=18",27700 ng·h/mL
same,AUC(0-inf),"[4]; male, human, plasma, po, 300 mg, AUC0-inf, mean (SD), single oral 300 mg, high-fat meal, n=17",65100 ng·h/mL
same,AUC(0-inf),"[4]; male, human, plasma, po, 300 mg, AUC0-inf, mean (SD), single oral 300 mg, low-fat meal, n=18",60500 ng·h/mL
same,AUC(0-t),"[4]; male, human, plasma, po, 300 mg, AUC0-t (geometric mean), single oral 300 mg, fasting, n=17, bioavailability analysis set",24800 ng·h/mL
same,AUC(0-t),"[4]; male, human, plasma, po, 300 mg, AUC0-t (geometric mean), single oral 300 mg, high-fat meal, n=17, bioavailability analysis set",58900 ng·h/mL
same,AUC(0-t),"[4]; male, human, plasma, po, 300 mg, AUC0-t (geometric mean), single oral 300 mg, low-fat meal, n=17, bioavailability analysis set",54300 ng·h/mL
same,AUC(0-t),"[4]; male, human, plasma, po, 300 mg, AUC0-t, mean (SD), single oral 300 mg, fasting, n=18",27200 ng·h/mL
same,AUC(0-t),"[4]; male, human, plasma, po, 300 mg, AUC0-t, mean (SD), single oral 300 mg, high-fat meal, n=17",64100 ng·h/mL
same,AUC(0-t),"[4]; male, human, plasma, po, 300 mg, AUC0-t, mean (SD), single oral 300 mg, low-fat meal, n=18",59600 ng·h/mL
same,Cmax,"[4]; male, human, plasma, po, 300 mg, Cmax (geometric mean), single oral 300 mg, fasting, n=17, bioavailability analysis set",824 ng/mL
same,Cmax,"[4]; male, human, plasma, po, 300 mg, Cmax (geometric mean), single oral 300 mg, high-fat meal, n=17, bioavailability analysis set",1610 ng/mL
same,Cmax,"[4]; male, human, plasma, po, 300 mg, Cmax (geometric mean), single oral 300 mg, low-fat meal, n=17, bioavailability analysis set",1600 ng/mL
same,Cmax,"[4]; male, human, plasma, po, 300 mg, Cmax, mean (SD), single oral 300 mg, fasting, n=18",869 ng/mL
same,Cmax,"[4]; male, human, plasma, po, 300 mg, Cmax, mean (SD), single oral 300 mg, high-fat meal, n=17",1730 ng/mL
same,Cmax,"[4]; male, human, plasma, po, 300 mg, Cmax, mean (SD), single oral 300 mg, low-fat meal, n=18",1750 ng/mL
same,half-life,"[4]; male, human, plasma, po, 300 mg, Mean t1/2 under different meal conditions, single oral 300 mg, low-fat meal, high-fat meal and fasted groups",24.7 to 26.1 h
same,half-life,"[4]; male, human, plasma, po, 300 mg, t1/2, mean (SD), single oral 300 mg, fasting, n=18",26.1 h
same,half-life,"[4]; male, human, plasma, po, 300 mg, t1/2, mean (SD), single oral 300 mg, high-fat meal, n=17",24.7 h
same,half-life,"[4]; male, human, plasma, po, 300 mg, t1/2, mean (SD), single oral 300 mg, low-fat meal, n=18",25.6 h
same,"%CV (AUC0-inf), inter-subject variability",[4]; [5],44.0%
same,"%CV (AUC0-t), inter-subject variability",[4]; [5],44.2%
same,"%CV (Cmax), inter-subject variability",[4]; [5],34.3%
same,"CL/F, mean (SD)",[4]; [5],12.8 (5.5) L/h
same,"%CV (AUC0-inf), inter-subject variability",[4]; [6],35.3%
same,"%CV (AUC0-t), inter-subject variability",[4]; [6],34.8%
same,"%CV (Cmax), inter-subject variability",[4]; [6],30.5%
same,"CL/F, mean (SD)",[4]; [6],5.7 L/h and 5.7 (4.2) L/h
same,"Tmax, median (range)",[4]; [6],4.0 (2.0–12.0) h
same,"%CV (AUC0-inf), inter-subject variability",[4]; [7],31.6%
same,"%CV (AUC0-t), inter-subject variability",[4]; [7],31.5%
same,"%CV (Cmax), inter-subject variability",[4]; [7],30.2%
same,"CL/F, mean (SD)",[4]; [7],6.3 L/h and 6.3 (5.8) L/h
same,"Tmax, median (range)",[4]; [7],4.0 (2.0–8.0) h
same,AUC0-inf geometric mean ratio (90% CI) of high-fat meal vs fasting,[4]; [8],235.9% (207.5–268.3%)
same,AUC0-inf geometric mean ratio (90% CI) of low-fat meal vs fasting,[4]; [8],218.3% (192.0–248.3%)
same,AUC0-t geometric mean ratio (90% CI) of high-fat meal vs fasting,[4]; [8],237.4% (208.7–270.0%)
same,AUC0-t geometric mean ratio (90% CI) of low-fat meal vs fasting,[4]; [8],219.2% (192.7–249.3%)
same,Cmax geometric mean ratio (90% CI) of high-fat meal vs fasting,[4]; [8],194.8% (174.3–217.7%)
same,Cmax geometric mean ratio (90% CI) of low-fat meal vs fasting,[4]; [8],194.6% (174.1–217.5%)
C[C@@H](Oc1cc(-c2cnn(C3CCNCC3)c2)cnc1N)c1c(Cl)ccc(F)c1Cl [crizotinib],Effect of food on bioavailability,[1],unaffected by food
CNC(=O)c1cc(Oc2ccc(NC(=O)Nc3ccc(Cl)c(C(F)(F)F)c3)c(F)c2)ccn1 [regorafenib],Bioavailability increase with a high-fat meal,[1],48%
same,Bioavailability increase with a low-fat meal,[1],36%
COc1cc2c(Nc3ccc(Br)cc3F)ncnc2cc1OCC1CCN(C)CC1 [vandetanib],Effect of food on bioavailability,[1],unaffected by food
CCCS(=O)(=O)Nc1ccc(F)c(C(=O)c2c[nH]c3ncc(-c4ccc(Cl)cc4)cc23)c1F [vemurafenib],Effect of high-fat meal (increase),[1]; 960mg single dose,3.7 fold
